In ChEMBL document CHEMBL1914385, “Isolation, structure, and biological activities of Fellutamides C and D from an undescribed Metulocladosporiella (Chaetothyriales) using the genome-wide Candida albicans fitness test” (J Nat Prod, 2011):
Values after ≈ are worked out from the molar mass of the structure shown. Active and inactive are the calls of the source. The rule behind the calls is not given here. Non-standard residues stand in square brackets, D forms with d. Residues, ends and D or L forms follow the SMILES beside them. *: point of attachment. Myristoyl = CCCCCCCCCCCCCC(=O)*; Leu(ol) = CC(C)C[C@H](N)CO

What was measured:
Staphylococcus aureus = test: Antibacterial activity against Staphylococcus aureus MB2865; format: functional
Aspergillus fumigatus = test: Antifungal activity against Aspergillus fumigatus MF5668 after 24 hrs by NCCLS M27-P broth macrodilution method; format: functional; details: MF5668, 24 h
In short: (§1)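 MIC panel run in the fitness-test medium (modified RPMI), following an earlier published MIC method.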

[1] = Inhibition of Candida albicans 26S proteasome
In short: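 Chymotrypsin-like proteasome activity measured by luminogenic Proteasome-Glo assay, with modifications. Used whole-cell extracts of exponential-phase C. albicans, about 10⁶ cell equivalents per assay.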

Candida albicans [2] = test: Antifungal activity against Candida albicans harboring heterozygous deletion of orf19.3168/RPN8 after 24 hrs by NCCLS M27-P broth macrodilution method; format: functional
Clavispora lusitaniae = test: Antifungal activity against Candida lusitaniae MY1396 after 24 hrs by NCCLS M27-P broth macrodilution method; format: functional; details: MY1396, 24 h; in short: as §1
Candida albicans [3] = test: Antifungal activity against Candida albicans harboring heterozygous deletion of PRE4/orf19.4230 after 24 hrs by NCCLS M27-P broth macrodilution method; format: functional
Candida albicans [4] = test: Antifungal activity against Candida albicans 2323 after 24 hrs by NCCLS M27-P broth macrodilution method; format: functional; details: Candida albicans, 2323, 24 h; in short: as §1
Candida parapsilosis = test: Antifungal activity against Candida parapsilosis ATCC 22019 after 24 hrs by NCCLS M27-P broth macrodilution method; format: functional; details: Lodderomyces parapsilosis, ATCC 22019, 24 h; in short: as §1
Nakaseomyces glabratus = test: Antifungal activity against Candida glabrata MY1381 after 24 hrs by NCCLS M27-P broth macrodilution method; format: functional; details: MY1381, 24 h; in short: as §1
Candida albicans [5] = test: Antifungal activity against Candida albicans harboring heterozygous deletion of orf19.4088/NUP188 after 24 hrs by NCCLS M27-P broth macrodilution method; format: functional
[6] = system: Trichophyton mentagrophytes; test: Antifungal activity against Trichophyton mentagrophytes MF7004 after 24 hrs by NCCLS M27-P broth macrodilution method; format: functional; details: MF7004, 24 h; in short: as §1
Candida tropicalis = test: Antifungal activity against Candida tropicalis MY1012 after 24 hrs by NCCLS M27-P broth macrodilution method; format: functional; details: MY1012, 24 h; in short: as §1
Candida albicans [7] = test: Ratio of gliotoxin IC50 to compound IC50 for Candida albicans 26S proteasome
PC-3 = test: Growth inhibition of human PC3 cells; format: functional, cell-based
In short: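 PC-3 cells treated for 48 h across an 8-point dose series (final 50 000, 12 500, 3125, 781.3, 195.3, 48.8, 12.2, 3.1 nM). Viable cell mass was measured by ATP luminescence (Vialight) to give IC50.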

Candida albicans [8] = test: Antifungal activity against Candida albicans after 24 hrs by NCCLS M27-P broth macrodilution method; format: functional
Candida albicans [9] = test: Antifungal activity against Candida albicans harboring heterozygous deletion of orf19.5378/SCL1 after 24 hrs by NCCLS M27-P broth macrodilution method; format: functional
A549 = test: Growth inhibition of human A549 cells at 3.1 to 50000 nM
Pichia kudriavzevii = test: Antifungal activity against Candida krusei ATCC 6258 after 24 hrs by NCCLS M27-P broth macrodilution method; format: functional; details: ATCC 6258, 24 h; in short: as §1
Candida albicans [10] = test: Ratio of lactacystin IC50 to compound IC50 for Candida albicans 26S proteasome
Candida albicans [11] = test: Antifungal activity against Candida albicans harboring heterozygous deletion of PRE4/orf19.4230 at 0.01 to 10 ug/mL after 24 hrs by NCCLS M27-P broth macrodilution method; format: functional, organism-based
Candida albicans [12] = test: Antifungal activity against wild-type Candida albicans at 0.01 to 10 ug/mL after 24 hrs by NCCLS M27-P broth macrodilution method; format: functional, organism-based
Candida albicans [13] = test: Antifungal activity against Candida albicans at 200 ug/ml after 24 hrs by NCCLS M27-P broth macrodilution method; format: functional, organism-based
Candida albicans [14] = test: Antifungal activity against Candida albicans harboring heterozygous deletion of PRE4/orf19.4230 at 10 ug/mL after 24 hrs by NCCLS M27-P broth macrodilution method; format: functional, organism-based
Candida albicans [15] = test: Antifungal activity against wild-type Candida albicans at 10 ug/mL after 24 hrs by NCCLS M27-P broth macrodilution method; format: functional, organism-based

Structure (SMILES) | MIC (Staphylococcus aureus) [µg/mL] | MIC (Aspergillus fumigatus) [µg/mL] | IC50 [1] [µg/mL] | MIC (Candida albicans [2]) [µg/mL] | MIC (Clavispora lusitaniae) [µg/mL] | MIC (Candida albicans [3]) [µg/mL] | MIC (Candida albicans [4]) [µg/mL] | MIC (Candida parapsilosis) [µg/mL] | MIC (Nakaseomyces glabratus) [µg/mL] | MIC (Candida albicans [5]) [µg/mL] | MIC [6] [µg/mL] | MIC (Candida tropicalis) [µg/mL] | Ratio IC50 (Candida albicans [7]) | IC50 (PC-3) [nM] | MIC (Candida albicans [8]) [µg/mL] | MIC (Candida albicans [9]) [µg/mL] | growth inhibition (GI) (A549) | MIC (Pichia kudriavzevii) [µg/mL] | Ratio IC50 (Candida albicans [10]) | Activity (Candida albicans [11]) | also measured
CCCCCCCCCCC[C@@H](O)CC(=O)N[C@@H](CC(N)=O)C(=O)N[C@H](C(=O)N[C@H](C=O)C(C)C)C(O)CC(N)=O (stereo partly specified) [FELLUTAMIDE C] | > 32 | 16 (≈ 27.3 µM) | 0.2 (≈ 0.341 µM) | 2.5 (≈ 4.27 µM) | 16 (≈ 27.3 µM) | 2.5 (≈ 4.27 µM) | 4 (≈ 6.83 µM) | 2 (≈ 3.41 µM) | 4 (≈ 6.83 µM) | 2.5 (≈ 4.27 µM) | > 32 | 4 (≈ 6.83 µM) | 10 | 440 | 1.25 (≈ 2.13 µM) | 2.5 (≈ 4.27 µM) | inactive | 4 (≈ 6.83 µM) | 10 |  | 
CN1C(=O)[C@]23CC4=CC=C[C@H](O)[C@H]4N2C(=O)[C@@]1(CO)SS3 [GLIOTOXIN] |  |  |  |  |  |  |  |  |  |  |  |  |  |  | 4 (≈ 12.3 µM) |  |  |  |  |  | 
CCCCCCCCCCC[C@@H](O)CC(=O)N[C@@H](CC(N)=O)C(=O)N[C@H](C(=O)N[C@H](C=O)CC(C)C)C(O)CC(N)=O (stereo partly specified) [FELLUTAMIDE D] | > 32 | 32 (≈ 53.4 µM) | 0.2 (≈ 0.333 µM) | 10 (≈ 16.7 µM) | 32 (≈ 53.4 µM) | 10 (≈ 16.7 µM) | 16 (≈ 26.7 µM) | 8 (≈ 13.3 µM) | 8 (≈ 13.3 µM) | 10 (≈ 16.7 µM) | > 32 | 8 (≈ 13.3 µM) | 10 | 160 | 1.25 (≈ 2.08 µM) | 10 (≈ 16.7 µM) | inactive | 8 (≈ 13.3 µM) | 10 | Active | Activity (Candida albicans [12]): Active
CCCCCCCCCCCCCC(=O)N[C@@H](CC(N)=O)C(=O)N[C@@H](CCC(N)=O)C(=O)N[C@H](C=O)CC(C)C (Myristoyl-Asn-Gln-Leu-aldehyde) |  |  |  |  |  |  |  |  |  |  |  |  |  |  |  |  |  |  |  | Active | Activity (Candida albicans [12]): Active
CC(=O)N[C@@H](CSC(=O)[C@]1([C@@H](O)C(C)C)NC(=O)[C@H](C)[C@@H]1O)C(=O)O |  |  |  |  |  |  |  |  |  |  |  |  |  |  |  |  |  |  |  |  | Activity (Candida albicans [13]): inactive
CCCCCCCCCCCCCC(=O)N[C@@H](CC(N)=O)C(=O)N[C@@H](CCC(N)=O)C(=O)N[C@H](CO)CC(C)C (Myristoyl-Asn-Gln-[Leu(ol)]) |  |  |  |  |  |  |  |  |  |  |  |  |  |  |  |  |  |  |  |  | Activity (Candida albicans [14]): inactive; Activity (Candida albicans [15]): inactive
